Experimental data from ChEMBL document CHEMBL2202972, “Synthesis and biological evaluation of 2-substituted-4-(3',4',5'-trimethoxyphenyl)-5-aryl thiazoles as anticancer agents” (Bioorg Med Chem, 2012).
Calls of active or inactive are those of the source. The rule behind the calls is not given here.

Experiments:
[1] = tested on: CCRF-CEM; test: Resistance ratio of IC50 for human vinblastine-resistant CEM/VBL100 cells overexpressing P-glycoprotein to IC50 for human CEM cells; assay type: functional
[2] = tested on: LoVo; test: Resistance ratio of IC50 for human doxorubicin-resistant LoVo/DX cells overexpressing P-glycoprotein to IC50 for human LoVo cells; assay type: functional
[3] = tested on: HeLa; test: Downregulation of Mcl-1 expression in human HeLa cells at 250 to 500 nM after 24 hrs by Western blot analysis; assay type: functional, cell-based
Outline: (§1)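 HeLa cells treated for 24 or 48 h, washed twice with ice-cold PBS and lysed on ice 30 min; lysates spun at 15000 ×g, 4 °C. Protein (20 μg) resolved by SDS–PAGE on 7.5–15% gels and blotted to PVDF. Specific primary antibodies for 2 h at room temperature, then peroxidase secondary for 60 min, ECL detection. Membranes stripped and reprobed for β-actin as loading control.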

[4] = tested on: HeLa; test: Effect on Bax expression in human HeLa cells at 250 to 500 nM after 24 to 48 hrs by Western blot analysis; assay type: functional, cell-based; outline: as §1
[5] = tested on: HeLa; test: Induction of apoptosis in human HeLa cells assessed as appearance of cleaved caspase-8 protein at 250 to 500 nM after 24 to 48 hrs by Western blot analysis; assay type: functional, cell-based; outline: as §1
[6] = tested on: HeLa; test: Induction of apoptosis in human HeLa cells assessed as mitochondrial polarization; assay type: functional, cell-based
[7] = tested on: HeLa; test: Induction of apoptosis in human HeLa cells assessed as effect on caspase-9 activation at 250 to 500 nM after 24 to 48 hrs by Western blot analysis; assay type: functional, cell-based; outline: as §1
[8] = tested on: HeLa; test: Induction of apoptosis in human HeLa cells assessed as increase in caspase-3-mediated PARP cleavage at 250 to 500 nM after 24 to 48 hrs by Western blot analysis; assay type: functional, cell-based; outline: as §1
[9] = tested on: HeLa; test: Induction of apoptosis in human HeLa cells assessed as caspase-3 activation at 250 to 500 nM after 24 to 48 hrs by Western blot analysis; assay type: functional, cell-based; outline: as §1
[10] = tested on: HeLa; test: Induction of apoptosis in human HeLa cells at 500 nM after 24 to 48 hrs by Annexin V-FITC/propidium iodide staining based biparametric cytofluorimetric analysis; assay type: functional, cell-based
Outline: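 HeLa cells treated at 250 or 500 nM for 24 or 48 h, then labelled with annexin-V-FITC (phosphatidylserine) plus propidium iodide. Red and green fluorescence measured by biparametric flow cytometry. Mean ± SEM of three independent experiments.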

[11] = biological target: T1, M-phase inducer phosphatase 3 (Homo sapiens) (UniProt P30307); test: Induction of cdc25C phosphorylation in human HeLa cells assessed as cdc2 kinase dephosphorylation at Tyr15 in human HeLa cells at 250 to 500 nM after 24 to 48 hrs by Western blot analysis; assay type: cell-based; outline: as §1
T1 sequence (whole entry): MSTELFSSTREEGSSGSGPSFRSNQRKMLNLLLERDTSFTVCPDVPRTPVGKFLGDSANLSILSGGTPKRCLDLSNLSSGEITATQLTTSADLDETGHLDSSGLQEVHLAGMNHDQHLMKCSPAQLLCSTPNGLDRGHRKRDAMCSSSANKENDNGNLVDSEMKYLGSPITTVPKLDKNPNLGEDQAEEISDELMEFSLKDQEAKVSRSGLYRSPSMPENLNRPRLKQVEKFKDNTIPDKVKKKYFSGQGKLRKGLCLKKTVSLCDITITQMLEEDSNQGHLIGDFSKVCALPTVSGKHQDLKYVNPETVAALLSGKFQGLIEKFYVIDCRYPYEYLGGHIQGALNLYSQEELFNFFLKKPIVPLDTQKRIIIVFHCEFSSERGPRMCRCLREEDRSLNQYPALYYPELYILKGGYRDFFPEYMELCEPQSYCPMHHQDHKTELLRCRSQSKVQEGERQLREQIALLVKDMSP

[12] = tested on: Jurkat; test: Cell cycle arrest in human Jurkat cells assessed as decrease in accumulation of cells at G1 phase after 24 hrs by propidium iodide staining based flow cytometric analysis; assay type: functional
Outline: (§2)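 HeLa or Jurkat cells (5 × 10⁵, exponential growth) treated 24 h with 31–500 nM compound. Cells fixed in ice-cold 70% ethanol, treated with lysis buffer containing RNase A and 0.1% Triton X-100, then stained with propidium iodide. DNA content measured by flow cytometry to give phase distribution. Mean ± SEM of three independent experiments.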

[13] = tested on: Jurkat; test: Cell cycle arrest in human Jurkat cells assessed as decrease in accumulation of cells at S phase after 24 hrs by propidium iodide staining based flow cytometric analysis; assay type: functional; outline: as §2
[14] = tested on: HeLa; test: Cell cycle arrest in human HeLa cells assessed as decrease in accumulation of cells at G1 phase after 24 hrs by propidium iodide staining based flow cytometric analysis; assay type: functional; outline: as §2
[15] = tested on: HeLa; test: Cell cycle arrest in human HeLa cells assessed as decrease in accumulation of cells at S phase after 24 hrs by propidium iodide staining based flow cytometric analysis; assay type: functional; outline: as §2
[16] = tested on: HeLa; test: Cell cycle arrest in human HeLa cells assessed as accumulation of cells at G2/M phase after 24 hrs by propidium iodide staining based flow cytometric analysis; assay type: functional; outline: as §2
[17] = Antiproliferative activity against human taxol-resistant A549-T12 cells expressing tubulin mutant gene after 72 hrs by MTT assay; assay type: functional, cell-based; settings: A549, 72 h
Outline: (§3)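 Resistant sublines cultured under selection: LoVo^Doxo (doxorubicin-resistant LoVo subclone) in complete Ham's F12 with doxorubicin 0.1 μg/mL; A549-T12 in complete DMEM with taxol 12 nM. Seeded at 8 × 10³ per well, 18 h preincubation, then 72 h compound exposure at 37 °C. MTT read-out.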

[18] = tested on: CCRF-CEM; test: Antiproliferative activity against human CEM cells after 72 hrs by MTT assay; assay type: functional, cell-based
[19] = Antiproliferative activity against human doxorubicin-resistant LoVo/DX cells overexpressing P-glycoprotein after 72 hrs by MTT assay; assay type: functional, cell-based; outline: as §3
[20] = Growth inhibition of human resting PBL after 72 hrs by MTT assay; assay type: cell-based; settings: resting peripheral blood lymphocytes (PBL)
[21] = tested on: HeLa; test: Ratio of compound IC50 to CA-4 IC50 for human HeLa cells after 72 hrs by MTT assay; assay type: functional
[22] = tested on: MCF7; test: Ratio of CA-4 IC50 to compound IC50 for human MCF7 cells after 72 hrs by MTT assay; assay type: functional
[23] = tested on: HT-29; test: Ratio of CA-4 IC50 to compound IC50 for human HT-29 cells after 72 hrs by MTT assay; assay type: functional
[24] = tested on: A549; test: Ratio of CA-4 IC50 to compound IC50 for human A549 cells after 72 hrs by MTT assay; assay type: functional
[25] = tested on: HT-29; test: Antiproliferative activity against human HT-29 cells after 72 hrs by MTT assay; assay type: functional, cell-based; settings: HT-29, 72 h
[26] = tested on: Jurkat; test: Antiproliferative activity against human Jurkat cells after 72 hrs by MTT assay; assay type: functional, cell-based
Outline: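 Cells seeded at 8 × 10³ per well and incubated 18 h at 37 °C, 5% CO₂, then exposed to a range of compound concentrations for 72 h at 37 °C. Jurkat and HL-60 were grown in RPMI-1640, the others in DMEM, with penicillin, streptomycin and 10% FBS. DMSO stocks (10 mM); DMSO ≤0.25% final. Viability by MTT. […] Mean ± SE of ≥3 independent experiments.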

[27] = tested on: HL-60; test: Antiproliferative activity against human HL60 cells after 72 hrs by MTT assay; assay type: functional, cell-based; settings: HL-60, 72 h
[28] = tested on: HeLa; test: Antiproliferative activity against human HeLa cells after 72 hrs by MTT assay; assay type: functional, cell-based

Activity [11]: Active
IC50 [18]: 0.8 nM
IC50 [25]: 3.2 nM
IC50 [26]: 1.7 nM
IC50 [27]: 1.8 nM
IC50 [28]: 13.2 nM
Structure (SMILES): CCOc1ccc(-c2sc(NC)nc2-c2cc(OC)c(OC)c(OC)c2)cc1
Ratio IC50 [1]: 2.9
Ratio IC50 [2]: 0.5
Activity [3]: Active
Activity [4]: inactive
Activity [5]: Active
Activity [6]: Active
Activity [7]: inactive
Activity [8]: Active
Activity [9]: Active
Activity [10]: Active
Activity [12]: Dose-dependent effect
Activity [13]: Dose-dependent effect
Activity [14]: Dose-dependent effect
Activity [15]: Dose-dependent effect
Activity [16]: Dose-dependent effect
IC50 [17]: 21.5 nM
IC50 [19]: 14.5 nM
GI50 at 72 h [20]: 443 nM
Ratio IC50 [21]: 2
Ratio IC50 [22]: 15
Ratio IC50 [23]: 1000
Ratio IC50 [24]: 5
